Compounds with a hit are over-represented: about 3.7% of the library has one in this group of screens.
Kir21 inh = inhibitors of mouse Kir2.1 inward-rectifier potassium channel; 0.85% of 310,000 active; P35561; AID 1672; B-score at 10 µM; HEK293-Kir2.1, FluxOR thallium flux fluorescence; active compounds read low;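 active means fluorescence ratio B-score at or below minus 3 SD of library scores, with starting-brightness B-score within 2 SD, cut at about -4.2 in these data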;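 further: channel flux triggered by added potassium and thallium sulfate stimulus; B-score of peak minus minimum fluorescence over baseline after thallium stimulus; more negative B-score means stronger Kir2.1 block with less thallium influx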
KCNK9 inh = human KCNK9 channel inhibition; AID 488922; 1.2% of 310,000 active; B-score at 10 µM; HEK293 KCNK9, FluxOR thallium flux fluorescence; active compounds read low;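 active means ratio B-score over 3 SD below the library mean, with starting fluorescence within 5 SD of its mean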;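 further: negative B-score means less thallium flux so channel inhibition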
Target sequence (Q9NPC2 whole entry, looked up): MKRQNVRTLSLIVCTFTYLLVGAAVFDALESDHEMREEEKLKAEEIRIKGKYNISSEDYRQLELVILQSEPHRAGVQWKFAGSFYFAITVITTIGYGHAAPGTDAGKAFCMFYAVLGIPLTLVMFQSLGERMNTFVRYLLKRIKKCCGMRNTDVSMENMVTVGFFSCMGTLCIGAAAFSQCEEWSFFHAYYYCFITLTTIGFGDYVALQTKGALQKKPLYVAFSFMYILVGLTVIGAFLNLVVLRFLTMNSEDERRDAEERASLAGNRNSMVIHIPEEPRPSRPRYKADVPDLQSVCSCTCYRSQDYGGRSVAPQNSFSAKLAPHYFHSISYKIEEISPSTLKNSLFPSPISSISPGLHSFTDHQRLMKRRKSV
KCNQ1 inh = human KCNQ1 channel inhibition; P51787; B-score at 10 µM; CHO-K1 KCNQ1, FluxOR thallium flux fluorescence; active compounds read high; 1.3% of 310,000 active;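 active means compounds whose thallium flux B-score, printed positive for inhibition, exceeds three library SD while starting fluorescence stays within three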;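 further: channel opened by potassium depolarization with thallium stimulus after 20 min compound exposure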
hERG protect = shields human hERG channel from block by proarrhythmic agents. activation (rescue from dofetilide block), less the hit threshold, % at 10 µM. 0.51% of 310,000 active. CHO-hERG, FluxOR thallium flux, dofetilide IC70 present. AID 1511;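 active means activation above the mean of controls blocked by dofetilide plus 5 SD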;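 further: thallium influx through hERG after potassium depolarization seen as dye fluorescence rise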
KCNQ1 act = potentiates or activates the human KCNQ1 potassium channel; CHO-K1 KCNQ1, thallium flux FluxOR fluorescence; active compounds read high; B-score at 10 µM; 0.35% of 310,000 active; AID 2648;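 active means fluorescence ratio B-score, a plate-corrected score, at least three library SD, with initial intensity B-score within 5 SD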
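Assay system: CHO-K1 cells stably expressing KCNQ1; Medium: assay buffer with matched DMSO; Also added: K+/Tl+ depolarizing stimulus; Dosing: single dose; Timing: dye 90 min, compound 20 min, room temperature; Measured by: kinetic FluxOR thallium fluorescence, 10-s 1-Hz baseline, 110-s post-stimulus read; Read-out: peak-minus-minimum fluorescence over initial fluorescence, negative-control normalized, B-scored.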
KCNK3 block = human KCNK3 channel inhibition, primary screen; O14649; CHO-KCNK3 thallium flux, FluxOR fluorescence; active compounds read low; B-score at 10 µM; 0.84% of 340,000 active;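 active means B-score under library mean minus 4 SD, starting fluorescence ratio at most library mean plus 5 SD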;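 further: more negative B-score means stronger inhibition of thallium flux through KCNK3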
KCNK3 confirm = confirmation of human KCNK3 two-pore domain potassium channel inhibitors. shares compounds with KCNK3 block. CHO-KCNK3 thallium flux, FluxOR fluorescence; 0% buffer, 100% carvedilol maximal block. ratio percent of control, % at 10 µM. 99% of 2,400 active. AID 651638;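 active means ratio percent of control, averaged over triplicates, above buffer control mean plus 5 SD, cut at about 64% in these data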;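 further: ratio is the fluorescence rise from min to max over baseline after thallium stimulus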
KCNK3 noninduced = KCNK3 inhibitor counter-screen hit in non-induced cells; non-induced KCNK3 parental cells, FluxOR thallium flux; active compounds read low; thallium flux ratio (lower = more inhibition) at 10 µM; 40% of 2,400 active; AID 651747; shares compounds with KCNK3 block;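 active means thallium flux ratio, averaged over three wells, more than 5 SD below the buffer control mean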;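 further: host cells are CHO cells without KCNK3 induction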
Numbers stand for hits.

`C[C@H](NC(=O)C1CCN(S(=O)(=O)c2ccccc2)CC1)C(=O)NCc1ccccn1` gave Kir21 inh inactive, KCNK9 inh inactive, KCNQ1 inh inactive, hERG protect inactive, KCNQ1 act inactive and KCNK3 block inactive.
For CC1CCN(S(=O)(=O)c2ccc(NC(=O)C3CCN(C(=O)c4ccco4)CC3)cc2)CC1 the results were Kir21 inh inactive, KCNK9 inh inactive, KCNQ1 inh inactive, hERG protect inactive, KCNQ1 act inactive and KCNK3 block inactive.
COc1ccc(/C=C/C(=O)OCC(=O)NC(C)CCc2ccccc2)cc1OC (stereo not drawn) was read as KCNK3 block inactive.
`CCN1C[C@@H]2[C@@H]3C(=O)N(C)C(=O)[C@@H]3[C@](Cc3ccccc3)(C1=O)N2C(=O)c1ccc(F)cc1` gave KCNK3 block inactive.
`OC1(c2ccc(OC(F)F)cc2)CSC(=Nc2cccnc2)N1Cc1ccco1` (stereo not drawn) gave Kir21 inh inactive, KCNK9 inh inactive, KCNQ1 inh inactive, hERG protect inactive, KCNQ1 act inactive, KCNK3 block -11, KCNK3 confirm 97 and KCNK3 noninduced inactive.
`Cc1ccc(C(=O)CSc2nc(N)cc(=O)[nH]2)cc1` gave Kir21 inh inactive, KCNK9 inh inactive, KCNQ1 inh inactive, hERG protect inactive, KCNQ1 act inactive and KCNK3 block inactive.
Screening COc1ccc(-c2ccc3c(c2)C2CC3CCN2C(=O)C2CCCCC2)cc1 (stereo not drawn) returned KCNK3 block inactive.
CCOC(=O)c1cccc(N2C(=O)C3C(C2=O)C2C=CC3C23CC3)c1 (stereo not drawn) was read as Kir21 inh inactive, KCNK9 inh inactive, KCNQ1 inh inactive, hERG protect inactive, KCNQ1 act inactive, KCNK3 block -18, KCNK3 confirm 92 and KCNK3 noninduced inactive.
`O=C(NC(=S)N1CCOCC1)C12CC3CCC(CC(C3)C1)C2` gave Kir21 inh inactive, KCNK9 inh inactive, KCNQ1 inh inactive, hERG protect inactive, KCNQ1 act inactive and KCNK3 block inactive.
`CC(C)OC(=O)C(C#N)c1nc2ccccc2nc1N1CCCC1` (stereo not drawn) gave Kir21 inh inactive, KCNK9 inh inactive, KCNQ1 inh inactive, hERG protect inactive, KCNQ1 act inactive and KCNK3 block inactive.
Screening COc1ccc(CN(C(=O)c2ccco2)c2ccc(C)c(C)c2)cc1 returned Kir21 inh inactive, KCNK9 inh -7.1, KCNQ1 inh inactive, hERG protect inactive, KCNQ1 act inactive, KCNK3 block -11, KCNK3 confirm 105 and KCNK3 noninduced inactive.
For CC1CN(S(=O)(=O)c2cc(C(=O)N(CCc3ccccc3)Cc3ccccc3)ccc2Cl)CC(C)O1 (stereo not drawn) the results were Kir21 inh inactive, KCNK9 inh inactive, KCNQ1 inh inactive, hERG protect inactive, KCNQ1 act inactive, KCNK3 block -8.74, KCNK3 confirm 85.0 and KCNK3 noninduced inactive.
For CCOC(=O)c1ccc(NC2c3ccccc3C(=O)N2c2cccnc2)cc1 (stereo not drawn) the results were Kir21 inh inactive, KCNK9 inh inactive, KCNQ1 inh inactive, hERG protect inactive, KCNQ1 act inactive, KCNK3 block -9.7, KCNK3 confirm 112 and KCNK3 noninduced inactive.
CCn1cc(CN2CCC(C(=O)Nc3ccc(Oc4cccnc4)cc3)CC2)cn1 was read as Kir21 inh inactive, KCNK9 inh inactive, KCNQ1 inh inactive, hERG protect inactive, KCNQ1 act inactive and KCNK3 block inactive.
For Cc1cc(NC(=O)COC(=O)c2nccnc2N)n(-c2ccccc2)n1 the results were Kir21 inh inactive, KCNK9 inh inactive, KCNQ1 inh inactive, hERG protect inactive, KCNQ1 act inactive and KCNK3 block inactive.
`CCn1c(SCC(=O)NC2CCCCC2)nnc1-c1ccco1` gave Kir21 inh inactive, KCNK9 inh inactive, KCNQ1 inh inactive, hERG protect inactive, KCNQ1 act inactive and KCNK3 block inactive.
For Cc1ccc(NC(=O)CN2CCc3cc4c(cc3C2C)OCCCO4)cc1 (stereo not drawn) the results were Kir21 inh inactive, KCNK9 inh inactive, KCNQ1 inh inactive, hERG protect inactive, KCNQ1 act inactive and KCNK3 block inactive.
For CCNC(=O)c1ccc(C2SCC(=O)N2CCc2ccccc2)cc1 (stereo not drawn) the results were Kir21 inh inactive, KCNK9 inh inactive, KCNQ1 inh inactive, hERG protect inactive, KCNQ1 act inactive and KCNK3 block inactive.
For COc1ccc(N(C)S(=O)(=O)c2cccc(C(=O)N3CCN(S(=O)(=O)c4ccc(C)cc4)CC3)c2)cc1 the results were Kir21 inh inactive, KCNK9 inh -12, KCNQ1 inh inactive, hERG protect inactive, KCNQ1 act inactive, KCNK3 block inactive, KCNK3 confirm 92 and KCNK3 noninduced inactive.
For Cc1cc(C)cc(NC(=O)CCCCCN2C(=O)[C@@H]3Cc4ccccc4CN3C2=O)c1 the results were Kir21 inh inactive, KCNK9 inh inactive, KCNQ1 inh inactive, hERG protect inactive, KCNQ1 act inactive and KCNK3 block inactive.
Screening O=C(Nc1cccnc1)c1cc(-c2cccnc2)nc2ccc(Br)cc12 returned Kir21 inh inactive, KCNK9 inh -7.73, KCNQ1 inh inactive, hERG protect inactive, KCNQ1 act inactive, KCNK3 block -13.3, KCNK3 confirm 123.7 and KCNK3 noninduced 0.122.
`CCOC(=O)C1=C(CC)Nc2ccccc2N=C1NC(=O)c1cc(C)on1` gave KCNK3 block inactive.
For Cc1ccc(O)c(CN(C)Cc2cc(C)ccc2O)c1 the results were KCNK3 block inactive.
Screening C/C(=N\Nc1cc(C)nc(-c2ccccc2O)n1)c1ccccc1O returned Kir21 inh inactive, KCNK9 inh inactive, KCNQ1 inh 10, hERG protect inactive, KCNQ1 act inactive, KCNK3 block -9.1, KCNK3 confirm 106 and KCNK3 noninduced inactive.
`COc1ccc2c(C)cc(N3CCN(c4ccc(F)cc4)CC3)nc2c1` gave Kir21 inh inactive, KCNK9 inh inactive, KCNQ1 inh inactive, hERG protect inactive, KCNQ1 act inactive, KCNK3 block -9.5, KCNK3 confirm 114 and KCNK3 noninduced inactive.
COc1ccc(C(=O)CSC2=C(C#N)C3(CCCCC3)C(C#N)=C(N)N2)cc1 was read as Kir21 inh inactive, KCNK9 inh inactive, KCNQ1 inh inactive, hERG protect inactive, KCNQ1 act inactive, KCNK3 block -10.4, KCNK3 confirm 112.3 and KCNK3 noninduced 0.125.
`COc1ccccc1NC(=O)OC(C)c1ccc(Cl)cc1` (stereo not drawn) gave Kir21 inh inactive, KCNK9 inh inactive, KCNQ1 inh inactive, hERG protect inactive, KCNQ1 act inactive and KCNK3 block inactive.
For O=C(CN1CCCN(S(=O)(=O)c2ccc(F)cc2)CC1)Nc1cccc(F)c1 the results were Kir21 inh inactive, KCNK9 inh -6.7, KCNQ1 inh inactive, hERG protect inactive, KCNQ1 act inactive, KCNK3 block -12, KCNK3 confirm 92 and KCNK3 noninduced inactive.
